Source: PubChem BioAssay AID624025 (Broad Institute, 2012)
Where “and” joins values, the source holds several entries; their conditions need not be identical. Identical values can stand only once. Calls of active or inactive are those of the source.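 How the source made its calls: active means compounds whose fitted half-maximal growth inhibition dose lies at or below twice the top tested dose; inconclusive means flat curve with 30 to 70% growth loss, or bad fit; inactive means the rest.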

Tested on: not listed separately
Test: yeast proliferation reduction, glucose carbon source – OD600, powder samples, set 4, dose response (AID 624025)
Settings: S. cerevisiae growth in glucose, OD600, 48 h; at 3 µM (top of the series)
Procedure, shortened: (§1)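 Assay system: Saccharomyces cerevisiae yeast cells, growth in glucose medium / Buffer or medium: CSM-glucose medium / Doses: compounds added to wells by pin transfer / Incubation: 48 h static incubation at 30 °C, humidified / Measured by: optical density at 600 nm / Benchmarks: amphotericin B at 10 µM as positive control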

| Compound | activity change, negative = inhibition |
| --- | --- |
| C/C=C/[C@@H]1[C@H]2C[C@@H](C)CC[C@@H]2C(C)=C[C@H]1C(=O)c1c(O)c(-c2ccc(O)cc2)c[nH]c1=O | -15.3% (inactive) |
| CCOC(=O)N1C(=O)C2(CCCCC2)N(c2ccc(C#N)cc2)C1=S | -20.2% (inactive) |
| CCOC(=O)N1C(=O)C2(CCCCC2)N(c2ccc(C)cc2)C1=S | -14.8% (inactive) and -15% (inactive) |
| CCOC(=O)N1C(=O)C2(CCCCC2)N(c2ccc(F)cc2)C1=S | -7.11% (inactive) |
| CCOC(=O)N1C(=O)C2(CCCCC2)N(c2ccc(Cl)cc2)C1=S | 0.052% (inactive) |
| CCOC(=O)N1C(=O)C2(CCCCC2)N(c2cccc(C)c2)C1=S | -12.2% (inactive) |
| CCOC(=O)N1C(=O)C2(CCCCC2)N(c2ccccc2)C1=S | -5.67% (inactive) |

Tested on: S. cerevisiae growth in glucose, OD600, 48 h
Test: as above
Settings: not given
Procedure, shortened: as §1

| Compound | AC50 [nM] |
| --- | --- |
| CC1/C=C/C=C\C=C\C=C\C=C\C=C\C=C\C(O[C@H]2OC(C)C(O)C(N)C2O)CC2OC(O)(CC(O)CC(O)C(O)CCC(O)CC(O)CC(=O)OC(C)C(C)C1O)CC(O)C2C(=O)O (stereo partly drawn) | 527 |
